Data set [1] has as its system MOLM-13 (Homo sapiens). The experiment in a line: Cytotoxicity against human MOLM13 cells assessed as cell viability measured at 96 hrs by MTT assay. Conditions: MOLM-13, 96 h. On the technique in general: Tetrazolium assays rely on reduction of a dye to a coloured formazan, in cell work by metabolically active cells.
For data set [2], the system named is MV4-11. The experiment in a line: Induction of apoptosis in human MV4-11 cells assessed as late apoptotic cells at 10 uM after 72 hrs by Annexin V-FITC/propidium iodide staining-based flow cytometric analysis (reference value: 2%). In kind it is functional. Summed up:
(§1)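 100,000 cells per well treated with 2.5, 5.0 or 10 μM for 72 h. Washed in ice-cold Ca/Mg-free PBS, resuspended in 100 μl binding buffer, stained with 5 μl PI plus 3 μl annexin V-FITC for 15 min in the dark, then read immediately by flow cytometry. Quadrants scored as live, early apoptotic, late apoptotic and necrotic.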

The target in data set [3] is Histone deacetylase (Homo sapiens) (UniProt Q13547+O15379+Q9UBN7+Q92769+Q9UQL6+Q8WUI4+Q9BY41+Q96DB2+P56524+Q9UKV0+Q969S8). Put plainly: Inhibition of HDAC in human MV4-11 cells assessed as increase in acetylation of histone H3 by Western blot analysis. The data set is classed as cell-based. Summed up: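 MV4-11 cells were treated and histones acid-extracted: Triton buffer, then NaCl buffer, 0.24 M H2SO4 on ice for 2 h, acetone precipitation overnight, Bradford quantitation. Histones (0.5 µg) were run on 4-20 % gradient gels, blotted to PVDF, blocked in 5 % milk and probed overnight at 4 °C with anti-acetyl-histone H3 (1:1000). HRP secondary, ECL detection, total histone H3 as loading control.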
Background: In western blotting, separated proteins are transferred to a membrane and probed.

Data set [4] can be described thus: Cytotoxicity against C57BL/6 mouse bone marrow cells assessed as cell viability at 5 to 10 uM measured up to 72 hrs by MTT assay. In kind it is cell-based. Put shortly: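 Total bone marrow from C57BL/6 mice cultured in IMDM with 20 % FBS, 10 ng/ml mouse IL-3, 10 ng/ml IL-6 and 50 ng/ml SCF. Exposed to 5 or 10 μM for up to 72 h. MTT added to 0.5 mg/ml for 3 h at 37 °C, formazan dissolved in SDS-HCl, A570 read. Three independent experiments, quadruplicate wells, mean ± SD.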

Data set [5] concerns MOLM-14. Put plainly: Induction of apoptosis in human MOLM14 cells assessed as late apoptotic cells at 5 uM after 72 hrs by Annexin V-FITC/propidium iodide staining-based flow cytometric analysis (reference value: 2%). In kind it is functional. Summed up: as §1
On the technique in general: In flow cytometry, cells or beads pass a laser one at a time.

Data set [6] has as its system MOLM-14. The experiment in a line: Induction of apoptosis in human MOLM14 cells assessed as early apoptotic cells at 10 uM after 72 hrs by Annexin V-FITC/propidium iodide staining-based flow cytometric analysis (reference value: 7%). In kind it is functional. Put shortly:
as §1

The target of data set [7] is T1, Protein deacetylase HDAC6 (Homo sapiens) (UniProt Q9UBN7).
T1 sequence (whole entry): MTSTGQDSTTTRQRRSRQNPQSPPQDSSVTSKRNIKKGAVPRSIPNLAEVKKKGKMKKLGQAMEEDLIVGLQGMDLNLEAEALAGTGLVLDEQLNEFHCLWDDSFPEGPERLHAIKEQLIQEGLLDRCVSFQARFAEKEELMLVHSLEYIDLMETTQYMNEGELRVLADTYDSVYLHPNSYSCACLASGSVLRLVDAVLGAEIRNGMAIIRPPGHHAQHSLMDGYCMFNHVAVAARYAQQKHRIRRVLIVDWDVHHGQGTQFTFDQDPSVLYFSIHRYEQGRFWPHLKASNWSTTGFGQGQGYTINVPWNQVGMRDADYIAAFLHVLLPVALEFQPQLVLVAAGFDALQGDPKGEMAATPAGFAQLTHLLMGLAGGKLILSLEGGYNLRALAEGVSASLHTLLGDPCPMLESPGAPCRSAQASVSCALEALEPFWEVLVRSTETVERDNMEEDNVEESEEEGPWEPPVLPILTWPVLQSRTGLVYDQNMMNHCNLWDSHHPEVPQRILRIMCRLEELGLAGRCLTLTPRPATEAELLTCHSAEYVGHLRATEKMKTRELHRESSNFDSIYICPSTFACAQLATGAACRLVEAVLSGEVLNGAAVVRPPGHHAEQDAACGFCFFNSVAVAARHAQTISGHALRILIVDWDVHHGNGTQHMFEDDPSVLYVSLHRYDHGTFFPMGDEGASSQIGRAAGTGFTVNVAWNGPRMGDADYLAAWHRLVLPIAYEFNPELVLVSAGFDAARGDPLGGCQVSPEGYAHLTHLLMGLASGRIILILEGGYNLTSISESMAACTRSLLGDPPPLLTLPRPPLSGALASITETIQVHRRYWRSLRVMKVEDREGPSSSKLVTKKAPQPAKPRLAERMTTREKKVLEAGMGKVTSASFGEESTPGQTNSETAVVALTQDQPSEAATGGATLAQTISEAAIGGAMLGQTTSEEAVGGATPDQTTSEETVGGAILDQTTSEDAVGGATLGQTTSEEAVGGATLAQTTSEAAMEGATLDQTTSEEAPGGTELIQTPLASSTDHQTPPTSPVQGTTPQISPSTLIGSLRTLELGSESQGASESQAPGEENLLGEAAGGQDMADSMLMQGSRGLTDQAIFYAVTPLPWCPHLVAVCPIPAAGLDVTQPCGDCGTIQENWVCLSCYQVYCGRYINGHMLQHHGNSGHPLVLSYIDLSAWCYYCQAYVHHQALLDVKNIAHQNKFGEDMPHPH
The experiment in a line: Inhibition of HDAC6 in human MV4-11 cells assessed as increase in acetylation of tubulin at lysine 40 by Western blot analysis. In kind it is cell-based.

Data set [8] concerns MOLM-13 (Homo sapiens). The experiment in a line: Induction of apoptosis in human MOLM13 cells assessed as early apoptotic cells at 10 uM after 72 hrs by Annexin V-FITC/propidium iodide staining-based flow cytometric analysis (reference value: 11%).
Data set [9] concerns MV4-11. Put plainly: Induction of apoptosis in human MV4-11 cells after 72 hrs by Annexin V-FITC/propidium iodide staining-based flow cytometric analysis. The data set is classed as functional, cell-based. Summed up: as §1
Data set [10] concerns MOLM-13 (Homo sapiens). Put plainly: Cell cycle arrest in human MOLM13 cells assessed as accumulation at G2/M phase after 72 hrs by propidium iodide staining-based flow cytometric analysis.
Data set [11] concerns MV4-11. The experiment in a line: Induction of apoptosis in human MV4-11 cells assessed as late apoptotic cells at 5 uM after 72 hrs by Annexin V-FITC/propidium iodide staining-based flow cytometric analysis (reference value: 2%). In kind it is functional. Put shortly:
as §1

Data set [12] relates to MOLM-14. The experiment in a line: Cytotoxicity against human MOLM14 cells assessed as cell viability measured at 96 hrs by MTT assay. As to conditions: MOLM-14, 96 h. In kind it is functional, cell-based. Put shortly:
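AML cells kept in RPMI with 10 % FBS and 1 % penicillin-streptomycin at 37 °C, 5 % CO₂, mycoplasma-screened. Seeded at 8,000 cells/well across a range of concentrations and read at several times up to 96 h. MTT added to 0.5 mg/ml final for 3 h at 37 °C, formazan dissolved in SDS-HCl, absorbance read at 570 nm. IC50 taken from the dose-response curves.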

The source made the active and inactive calls. The calls are words filed in the database; no cut-off is given here.

For the compound `c1ccc(Oc2ccc(-c3cn(-c4noc5ccccc45)nn3)cc2)cc1`, the IC50 (usually the point on the concentration scale where inhibition reaches its midpoint) with MOLM-13 (Homo sapiens) [1] worked out at 1000 nM; in the data set on MOLM-14 [12], 2000 nM. Besides, the Activity was 26% with MV4-11 [2]; “Non-toxic” in data set [4]; 28% in the data set on MOLM-14 [5]; 24% with MOLM-14 [6]; 28% with MOLM-13 (Homo sapiens) [8]; “Dose-dependent effect” in the data set on MV4-11 [9]. Besides, the Activity in the data set with MV4-11 [11] was 20%. Further, the inhibition entry in [3] and in data set [7] was “Active” in each case. Moreover, the result in the data set with MOLM-13 (Homo sapiens) [10] was Active.

Values taken from ChEMBL document CHEMBL3612059, “Synthesis of 1,2-benzisoxazole tethered 1,2,3-triazoles that exhibit anticancer activity in acute myeloid leukemia cell lines by inhibiting histone deacetylases, and inducing p21 and tubulin acetylation” (Bioorg Med Chem, 2015).
